Test results: ChEMBL document CHEMBL2311438, “Synthesis and biological evaluation of 4-hydroxy-4-(4-methoxyphenyl)-substituted proline and pyrrolidin-2-ylacetic acid derivatives as GABA uptake inhibitors” (Bioorg Med Chem, 2013)

How the values were obtained:
[1] = Inhibition of GAT3-mediated [3H]GABA uptake in bovine brain stem membrane fraction 2C compound preincubated for 10 mins by scintillation counting; type: cell membranes, Bos taurus
How it was run: (§1)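 50 nM [³H]GABA plus unlabelled GABA added, then 4 min at 37 °C. Stopped by filtration through glass-fibre filters presoaked in 0.9% NaCl, washed, scintillation counted. Triplicate; IC50 as mean ± SEM.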

[2] = Inhibition of GAT1-mediated [3H]GABA uptake in bovine frontal cortex membrane fraction 2B compound preincubated for 10 mins by scintillation counting; type: cell membranes, Bos taurus; how it was run: as §1
Bos taurus [3] = species: Bos taurus; assay: Inhibition of GAT1-mediated [3H]GABA uptake in bovine frontal cortex membrane fraction 2B assessed as remaining GABA uptake activity preincubated at 100 uM for 10 mins by scintillation counting; type: cell membranes
How it was run: (§2)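 Preliminary single-concentration screen giving percent remaining GABA uptake. Membranes were preincubated with compound for 10 min at 37 °C in Tris-HCl pH 7.2 saline with glucose. Then 50 nM [³H]GABA plus unlabelled GABA was added for 4 min at 37 °C. Filtration harvest onto NaCl-presoaked glass-fibre filters, saline washes, liquid scintillation counting. IC50 pursued only when uptake fell below 50%.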

[4] = Inhibition of GAT1-mediated [3H]GABA uptake in porcine frontal cortex membrane fraction 2B compound preincubated for 10 mins by scintillation counting; type: cell membranes, Sus scrofa; how it was run: as §1
[5] = Inhibition of GAT3-mediated [3H]GABA uptake in porcine brain stem membrane fraction 2C compound preincubated for 10 mins by scintillation counting; type: cell membranes, Sus scrofa; how it was run: as §1
Sus scrofa [6] = species: Sus scrofa; assay: Inhibition of GAT1-mediated [3H]GABA uptake in porcine frontal cortex membrane fraction 2B assessed as remaining GABA uptake activity preincubated at 100 uM for 10 mins by scintillation counting; type: cell membranes; how it was run: as §2
Sus scrofa [7] = species: Sus scrofa; assay: Inhibition of GAT3-mediated [3H]GABA uptake in porcine brain stem membrane fraction 2C assessed as remaining GABA uptake activity preincubated at 100 uM for 10 mins by scintillation counting; type: cell membranes; how it was run: as §2
Bos taurus [8] = species: Bos taurus; assay: Inhibition of GAT3-mediated [3H]GABA uptake in bovine brain stem membrane fraction 2C assessed as remaining GABA uptake activity preincubated at 100 uM for 10 mins by scintillation counting; type: cell membranes; how it was run: as §2
Bos taurus [9] = species: Bos taurus; assay: Inhibition of GAT3-mediated [3H]GABA uptake in calf brain stem membrane fraction 2C assessed as remaining GABA uptake activity preincubated at 100 uM for 10 mins by scintillation counting; type: cell membranes; how it was run: as §2
[10] = Inhibition of GAT1-mediated [3H]GABA uptake in calf frontal cortex membrane fraction 2B compound preincubated for 10 mins by scintillation counting; type: cell membranes, Bos taurus; how it was run: as §1
Bos taurus [11] = species: Bos taurus; assay: Inhibition of GAT1-mediated [3H]GABA uptake in calf frontal cortex membrane fraction 2B assessed as remaining GABA uptake activity preincubated at 100 uM for 10 mins by scintillation counting; type: cell membranes; how it was run: as §2
[12] = Inhibition of GAT3-mediated [3H]GABA uptake in calf brain stem membrane fraction 2C compound preincubated for 10 mins by scintillation counting; type: cell membranes, Bos taurus; how it was run: as §1

Row | SMILES | IC50 [4] | IC50 [5] | Activity (Sus scrofa [6]) | Activity (Sus scrofa [7]) | other results
1 | COc1ccc([C@]2(O)C[C@@H](C(=O)O)N(CCC=C(c3ccccc3)c3ccccc3)C2)cc1 |  |  |  |  | IC50 [1]: 237 µM; IC50 [2]: > 100 µM; Activity (Bos taurus [3]): > 50%
2 | COc1ccc([C@@]2(O)C[C@@H](CC(=O)O)N(CCC=C(c3sccc3C)c3sccc3C)C2)cc1 | > 100 µM | 122 µM | > 50% |  | 
3 | COc1ccc(C(OCCN2C[C@@](O)(c3ccc(OC)cc3)C[C@H]2C(=O)O)(c2ccc(OC)cc2)c2ccc(OC)cc2)cc1 |  |  |  |  | IC50 [1]: 63.3 µM; IC50 [2]: 68.1 µM
4 | COc1ccc([C@]2(O)CN[C@@H](C(=O)O)C2)cc1 | > 100 µM | > 100 µM | > 50% | > 50% | 
5 | COc1ccc([C@@]2(O)CN[C@H](CC(=O)O)C2)cc1 | > 100 µM | > 100 µM | > 50% | > 50% | 
6 | COc1ccc(C(OCCN2C[C@](O)(c3ccc(OC)cc3)C[C@H]2C(=O)O)(c2ccc(OC)cc2)c2ccc(OC)cc2)cc1 |  |  |  |  | IC50 [1]: 29.7 µM; IC50 [2]: 45.1 µM
7 | COc1ccc([C@]2(O)C[C@H](C(=O)O)N(CCC=C(c3ccccc3)c3ccccc3)C2)cc1 |  |  |  |  | Activity (Bos taurus [9]): > 50%; IC50 [10]: > 100 µM; Activity (Bos taurus [11]): > 50%; IC50 [12]: > 100 µM
8 | COc1ccc(C(OCCN2C[C@](O)(c3ccc(OC)cc3)C[C@@H]2CC(=O)O)(c2ccc(OC)cc2)c2ccc(OC)cc2)cc1 | 64.5 µM | 65.4 µM |  |  | 
9 | COc1ccc([C@]2(O)C[C@H](CC(=O)O)N(CCC=C(c3sccc3C)c3sccc3C)C2)cc1 | > 100 µM | > 100 µM | > 50% | > 50% | 
10 | COc1ccc([C@@]2(O)CN[C@H](C(=O)O)C2)cc1 | > 100 µM | > 100 µM | > 50% | > 50% | 
11 | COc1ccc([C@]2(O)CN[C@@H](CC(=O)O)C2)cc1 | > 100 µM | > 100 µM | > 50% | > 50% | 
12 | COc1ccc([C@@]2(O)C[C@H](C(=O)O)N(CCC=C(c3ccccc3)c3ccccc3)C2)cc1 |  |  |  |  | Activity (Bos taurus [9]): > 50%; IC50 [10]: > 100 µM; Activity (Bos taurus [11]): > 50%; IC50 [12]: > 100 µM
13 | COc1ccc([C@@]2(O)C[C@@H](C(=O)O)N(CCC=C(c3ccccc3)c3ccccc3)C2)cc1 |  |  |  |  | Activity (Bos taurus [8]): > 50%; IC50 [1]: > 100 µM; IC50 [2]: > 100 µM; Activity (Bos taurus [3]): > 50%
14 | COc1ccc([C@]2(O)C[C@@H](CC(=O)O)N(CCC=C(c3sccc3C)c3sccc3C)C2)cc1 | > 100 µM | 124 µM | > 50% |  | 

More lines, main results first:

Row | IC50 [4] | IC50 [5] | Activity (Sus scrofa [6]) | Activity (Sus scrofa [7]) | SMILES | other results
15 | 48.4 µM | 66.7 µM |  |  | COc1ccc(C(OCCN2C[C@](O)(c3ccc(OC)cc3)C[C@H]2CC(=O)O)(c2ccc(OC)cc2)c2ccc(OC)cc2)cc1 | 
16 | 59.2 µM | 66.1 µM |  |  | COc1ccc(C(OCCN2C[C@@](O)(c3ccc(OC)cc3)C[C@@H]2CC(=O)O)(c2ccc(OC)cc2)c2ccc(OC)cc2)cc1 | 
17 | 71 µM |  |  |  | COc1ccc(C(OCCN2C[C@](O)(c3ccc(OC)cc3)C[C@@H]2C(=O)O)(c2ccc(OC)cc2)c2ccc(OC)cc2)cc1 | Activity (Bos taurus [8]): > 50%; IC50 [1]: > 100 µM
18 | 114 µM | > 100 µM |  | > 50% | COc1ccc([C@@]2(O)C[C@H](CC(=O)O)N(CCC=C(c3sccc3C)c3sccc3C)C2)cc1 | 
19 | 75.2 µM | 78.9 µM |  |  | COc1ccc(C(OCCN2C[C@@](O)(c3ccc(OC)cc3)C[C@H]2CC(=O)O)(c2ccc(OC)cc2)c2ccc(OC)cc2)cc1 | 
20 | 56 µM | 38 µM |  |  | COc1ccc(C(OCCN2C[C@@](O)(c3ccc(OC)cc3)C[C@@H]2C(=O)O)(c2ccc(OC)cc2)c2ccc(OC)cc2)cc1 | 
